Consider 17 compounds from ChEMBL document CHEMBL1649585, “Role of the Mycobacterium tuberculosis P55 efflux pump in intrinsic drug resistance, oxidative stress responses, and growth” (2009).

In brackets after ≈: the same amount, converted by molar mass. Activity calls are given as the source filed them. Where a SMILES comes first, the peptide text is derived from it. Bridges are numbered along the chain shown (N, C = ends). [ ]: non-standard residue; d: D form. The star is where a group is joined. Ileψ(thiazoline)Cys = CC[C@H](C)[C@H](N)C1=N[C@H](C(=O)*)CS1; dOrn = NCCC[C@@H](N)C(=O)O

The test system of experiment [1] is Mycobacterium tuberculosis variant bovis BCG. In words: Antimicrobial activity against Mycobacterium bovis BCG KOP55 harboring inactivated p55 gene by resazurine microtiter assay in presence of 0.5 mg/liter reserpine. The conditions noted are these: KOP55, Urine. The format is functional. In short, it runs like this:
(§1)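 Resazurin microdilution MIC (serial twofold dilutions, 8 days at 37°C plus 2 days after resazurin) run with a fixed subinhibitory level of efflux pump inhibitor (valinomycin, reserpine or CCCP) present throughout. Triplicate, repeated at least three times.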

The test system is the same in experiment [2]. Nature of the experiment: Antimicrobial activity against Mycobacterium bovis BCG KOP55 harboring inactivated p55 gene by resazurine microtiter assay. Conditions: KOP55, Urine. Format: functional. In short, it runs like this:
(§2)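 Resazurin microdilution in liquid medium: serial twofold compound dilutions, plates incubated 8 days at 37°C, then 2 more days after adding resazurin. MIC read from the indicator. Run in triplicate and repeated at least three times.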

Experiment [3] shares this test system. Nature of the experiment: Antimicrobial activity against Mycobacterium bovis BCG KOP55 harboring pPAZ23 carrying p27-p55 operon by resazurine microtiter assay in presence of 0.1 mg/liter valinomycin. The format is functional. The conditions noted are these: KOP55, Urine. In short, it runs like this:
as §1
On the technique in general: Alamar Blue is a resazurin reagent that responds to reducing activity.

Experiment [4] shares this test system. In words: Antimicrobial activity against Mycobacterium bovis BCG KOP55 harboring pPAZ23 carrying p27-p55 operon by resazurine microtiter assay. The format is functional. Conditions: KOP55, Urine. In short, it runs like this: as §2
The test system is the same in experiment [5]. In words: Antimicrobial activity against Mycobacterium bovis BCG KOP55 harboring inactivated p55 gene by resazurine microtiter assay in presence of 1 mg/liter CCCP. Format: functional. The conditions noted are these: KOP55, Urine. In short, it runs like this: as §1
For experiment [6] the test system is unchanged. Nature of the experiment: Antimicrobial activity against Mycobacterium bovis BCG KOP55 harboring pPAZ23 carrying p27-p55 operon by resazurine microtiter assay in presence of 1 mg/liter CCCP. The format is functional. Conditions: KOP55, Urine. In short, it runs like this: as §1
Experiment [7] has the same test system. In words: Antimicrobial activity against Mycobacterium bovis BCG KOP55 harboring inactivated p55 gene by resazurine microtiter assay in presence of 0.1 mg/liter valinomycin. Format: functional. The conditions noted are these: KOP55, Urine. In short, it runs like this: as §1
The test system is the same in experiment [8]. Nature of the experiment: Antimicrobial activity against Mycobacterium bovis BCG KOP55 harboring pPAZ23 carrying p27-p55 operon by resazurine microtiter assay in presence of 0.5 mg/liter reserpine. The format is functional. Conditions: KOP55, Urine. In short, it runs like this:
as §1

Experiment [9] has the same test system. Nature of the experiment: Antimicrobial activity against Mycobacterium bovis BCG P55 at 5 umol after 14 days by disk diffusion method. Format: functional. In short, it runs like this: (§3)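 Disc assay on Middlebrook 7H10 agar: lawn spread from a suspension of 10^6 cells/ml, discs carrying the redox compound placed on the lawn, halos recorded after 14 days at 37°C.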
Background: In agar diffusion tests the substance spreads into inoculated agar from a disc or well.

For experiment [10] the test system is unchanged. In words: Antimicrobial activity against Mycobacterium bovis BCG KOP55 harboring inactivated p55 gene at 5 umol after 14 days by disk diffusion method. The format is functional. In short, it runs like this:
as §3

For experiment [11] the test system is unchanged. In words: Antimicrobial activity against Mycobacterium bovis BCG P55 at 0.125 umol after 14 days by disk diffusion method. Format: functional. In short, it runs like this:
as §3

For experiment [12] the test system is unchanged. In words: Increase in intracellular redox potential in Mycobacterium bovis BCG KOP55 harboring inactivated p55 gene assessed as increased accumulation of formazan at 64 mg/liter after 1 hr by MTT assay. The format is functional. In short, it runs like this: (§4)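 MTT reduction as an index of intracellular redox potential: cultures at OD600 0.2 treated with drug or solvent for 1 h at 37°C in quadruplicate wells, MTT (2 mg/ml stock) added, 3 h further incubation. Formazan solubilised with 10% SDS, 30 min shaking, absorbance at 600 nm. Repeated at least three independent times.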
(In general: Formazan colour is commonly taken as a measure of viable cells.)

The test system is the same in experiment [13]. Nature of the experiment: Antimicrobial activity against Mycobacterium bovis BCG KOP55 harboring inactivated p55 gene at 0.125 umol after 14 days by disk diffusion method. Format: functional. In short, it runs like this: as §3
For experiment [14] the test system is unchanged. Nature of the experiment: Increase in intracellular redox potential in Mycobacterium bovis BCG KOP55 harboring pPAZ23 carrying p27-p55 operon assessed as increased accumulation of formazan at 64 mg/liter after 1 hr by MTT assay. The format is functional. In short, it runs like this:
as §4

Experiment [15] shares this test system. In words: Antimicrobial activity against Mycobacterium bovis BCG KOP55 harboring inactivated p55 gene by twofold dilution method. Format: functional. In short, it runs like this:
(§5)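 Agar MIC: log-phase cultures diluted to 10^5 cells/ml, 10 µl spotted onto Middlebrook 7H10 plates with serial twofold antibiotic dilutions. Visible growth scored after 21 days at 37°C. Triplicate, repeated at least three times.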

Experiment [16] shares this test system. In words: Antimicrobial activity against Mycobacterium bovis BCG P55 by resazurine microtiter assay. The format is functional. Conditions: P55, Urine. In short, it runs like this:
as §2

Experiment [17] has the same test system. In words: Effect on intracellular redox potential in Mycobacterium bovis BCG KOP55 harboring pPAZ23 carrying p27-p55 operon assessed as accumulation of formazan at 5 mg/liter after 1 hr by MTT assay. The format is functional, organism-based. In short, it runs like this: as §4
Experiment [18] shares this test system. Nature of the experiment: Decrease in intracellular redox potential in Mycobacterium bovis BCG KOP55 harboring inactivated p55 gene assessed as decreased accumulation of formazan at 5 mg/liter after 1 hr by MTT assay. The format is functional. Set-up: scale not given: the % may be the effect or the level left. In short, it runs like this: as §4
The test system is the same in experiment [19]. In words: Antimicrobial activity against Mycobacterium bovis BCG KOP55 harboring pPAZ23 carrying p27-p55 operon by twofold dilution method. Format: functional. In short, it runs like this: as §5
Experiment [20] has the same test system. In words: Effect on intracellular redox potential in Mycobacterium bovis BCG KOP55 harboring pPAZ23 carrying p27-p55 operon assessed as accumulation of formazan at 256 mg/liter after 1 hr by MTT assay. The format is functional, organism-based. In short, it runs like this: as §4
Experiment [21] has the same test system. In words: Decrease in intracellular redox potential in Mycobacterium bovis BCG KOP55 harboring inactivated p55 gene assessed as decreased accumulation of formazan at 256 mg/liter after 1 hr by MTT assay. The format is functional. Set-up: scale not given: the % may be the effect or the level left. In short, it runs like this:
as §4

As to `CO[C@H]1/C=C/O[C@@]2(C)Oc3c(C)c(O)c4c(O)c(c(/C=N/N5CCN(C)CC5)c(O)c4c3C2=O)NC(=O)/C(C)=C\C=C\[C@H](C)[C@H](O)[C@@H](C)[C@@H](O)[C@@H](C)[C@H](OC(C)=O)[C@@H]1C` [RIFAMPIN], the MIC in experiment [1] came to 0.0004 µg/mL; in experiment [2], 0.0004 µg/mL; in [3] it was 0.0016 µg/mL; in [4], 0.0032 µg/mL (≈ 0.00389 µM); in experiment [5], 0.0002 µg/mL; in experiment [6] it was 0.0008 µg/mL. Moreover, the MIC came out at 0.0002 µg/mL in experiment [7] and 0.0016 µg/mL in experiment [8].
Turning to `OC(CS)C(O)CS` (racemic) [DL-DITHIOTHREITOL], the “inhibition zone (IZ)” value was determined as 0 mm in [9] and 30 mm in experiment [10].
Turning to `CC1=CC(=O)c2ccccc2C1=O` [MENADIONE], the “inhibition zone (IZ)” value in experiment [11] is reported as 20 mm; in experiment [13] it was 16 mm. Besides, the “fold change (FC)” value came out at 1.3 in [12] and 3.5 in [14].
Turning to `CC[C@H](C)[C@H](N)C1=N[C@H](C(=O)N[C@@H](CC(C)C)C(=O)N[C@H](CCC(=O)O)C(=O)N[C@H](C(=O)N[C@H]2CCCCNC(=O)[C@H](CC(N)=O)NC(=O)[C@@H](CC(=O)O)NC(=O)[C@H](Cc3cnc[nH]3)NC(=O)[C@@H](Cc3ccccc3)NC(=O)[C@H]([C@@H](C)CC)NC(=O)[C@@H](CCCN)NC2=O)[C@@H](C)CC)CS1` [BACITRACIN] ({Ileψ(thiazoline)Cys}-L[dE]IK[dOrn]I[dF]H[dD]N; lactam 4-C), the MIC is 16 µg/mL in [2], greater than 256 µg/mL in experiment [4], 16 µg/mL in experiment [5] and greater than 256 µg/mL in [6].
Turning to `CC(C)[C@@H]1NC(=O)[C@H](C)OC(=O)[C@@H](C(C)C)NC(=O)[C@@H](C(C)C)OC(=O)[C@H](C(C)C)NC(=O)[C@H](C)OC(=O)[C@@H](C(C)C)NC(=O)[C@@H](C(C)C)OC(=O)[C@H](C(C)C)NC(=O)[C@H](C)OC(=O)[C@@H](C(C)C)NC(=O)[C@@H](C(C)C)OC1=O` [VALINOMYCIN], the figures for the MIC in [2] and in experiment [4] were 0.2 µg/mL and 0.4 µg/mL (≈ 0.36 µM), respectively.
In experiment [15], `Oc1cc(Cl)ccc1Oc1ccc(Cl)cc1Cl` [TRICLOSAN] displayed an MIC of 8 µg/mL (≈ 27.6 µM).
With `Cc1c(C)n2c(CBr)c(C)c(=O)n2c1=O` [MONOBROMOBIMANE], the MIC stood at 125 µM in experiment [2] and 500 µM (≈ 136 µg/mL) in experiment [16].
On to `CC(C)/N=c1\cc2n(-c3ccc(Cl)cc3)c3ccccc3nc-2cc1Nc1ccc(Cl)cc1` [CLOFAZIMINE], for which the MIC was determined as 0.025 µg/mL (≈ 0.0528 µM) in [15] and 0.1 µg/mL (≈ 0.211 µM) in experiment [19]. Besides, the outcome in experiment [17] was inactive. In addition, the Activity in [18] is 15%.
Take `CO[C@@H]1[C@@H](OC(N)=O)[C@@H](O)[C@H](Oc2ccc3c(O)c(NC(=O)c4ccc(O)c(CC=C(C)C)c4)c(=O)oc3c2C)OC1(C)C` [NOVOBIOCIN]: the MIC was 1 µg/mL in experiment [1]; 2 µg/mL in experiment [2]; 8 µg/mL in experiment [3]; 16 µg/mL (≈ 26.1 µM) in experiment [4]; 1 µg/mL in experiment [5]; 4 µg/mL in experiment [6]. Further, the MIC was 0.5 µg/mL in experiment [7] and 8 µg/mL in experiment [8].
For the compound `COC(=O)[C@H]1[C@H]2C[C@@H]3c4[nH]c5cc(OC)ccc5c4CCN3C[C@H]2C[C@@H](OC(=O)c2cc(OC)c(OC)c(OC)c2)[C@@H]1OC` [RESERPINE], the MIC turned out to be 2 µg/mL in [2] and 2 µg/mL (≈ 3.29 µM) in [4].
In the case of `N#CC(C#N)=NNc1cccc(Cl)c1` [CARBONYL CYANIDE M-CHLOROPHENYLHYDRAZONE], the MIC in [2] was determined as 2 µg/mL.
Regarding `O=[N+]([O-])c1cn2c(n1)OC[C@@H](OCc1ccc(OC(F)(F)F)cc1)C2` [PRETOMANID], the values for the MIC in [2] and in [4] were 0.125 µg/mL and 0.25 µg/mL (≈ 0.696 µM), respectively.
`CC[C@@H](CO)NCCN[C@@H](CC)CO` [ETHAMBUTOL] came in with an MIC in experiment [2] of 2 µg/mL.
For the compound `CN(C)C(=O)/N=N/C(=O)N(C)C` [DIAMIDE], the “inhibition zone (IZ)” value came to 0 mm in experiment [9] and 30 mm in experiment [10]. The outcome in [20] was inactive. Besides, the Activity in experiment [21] amounted to 35%.
Regarding `CN[C@H](CC(C)C)C(=O)N[C@H]1C(=O)N[C@@H](CC(N)=O)C(=O)N[C@H]2C(=O)N[C@H]3C(=O)N[C@H](C(=O)N[C@H](C(=O)O)c4cc(O)cc(O)c4-c4cc3ccc4O)[C@H](O)c3ccc(c(Cl)c3)Oc3cc2cc(c3O[C@@H]2O[C@H](CO)[C@@H](O)[C@H](O)[C@H]2O[C@H]2C[C@](C)(N)[C@H](O)[C@H](C)O2)Oc2ccc(cc2Cl)[C@H]1O` [VANCOMYCIN], the MIC in [2] is 0.25 µg/mL; in [3], 4 µg/mL; in [4], 4 µg/mL (≈ 2.76 µM); in experiment [5], 0.25 µg/mL.
In [15], `CN(C)CCCN1c2ccccc2Sc2ccc(Cl)cc21` [CHLORPROMAZINE] displayed an MIC of 4 µg/mL (≈ 12.5 µM).
Turning to `Clc1ccc(COC(Cn2ccnc2)c2ccc(Cl)cc2Cl)cc1` (configuration not stated) [ECONAZOLE], the MIC in experiment [15] is 1.6 µg/mL (≈ 4.19 µM); in [19], 6.4 µg/mL (≈ 16.8 µM).

Broadly, the MIC is the smallest concentration in the dilution series that meets the test's criterion for growth inhibition.
